Tm and folding enthalpy data for 37 sequences are collected here from the array DNA melting data of Ke et al. (doi:10.1101/2024.01.08.574731).

Series [1] is described as follows: melting temperature; fluorescence melt of hairpins on a sequencing array, two-state fit, raised by 9.35 °C to match UV melts. The note with it: sodium 0.088 M. The procedure, abridged: (§1)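 Library hairpins on a sequenced MiSeq flow cell carried annealed Cy3 and quencher oligos, and their Cy3 fluorescence was imaged in 50 mM Na-HEPES pH 8.0 with 25 mM NaCl, in 2.5 °C steps up to 60 °C. Signals were normalised to Cy3 before quenching and to control constructs. Melting temperature and folding enthalpy were obtained from bootstrapped two-state fits, combined by inverse-variance weighting across four replicates, and the fitted temperatures were then raised by 9.35 °C to match UV melts.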

A short description of series [2]: folding enthalpy; higher = less favourable; fluorescence melt of hairpins on a sequencing array, two-state fit. Particulars: sodium 0.088 M. The procedure, abridged:
as §1

Consider CGCGCGGAAACGCTGGCG ((((((....)))..))), for which, in series [1], the Tm came out at 53.7 °C. Moreover, in series [2], the folding enthalpy is -29.6 kcal/mol.
With CGCGGAACGATCCGCG ((((((....)))))), the Tm in series [1] is 67.6 °C. The folding enthalpy in series [2] is -31.8 kcal/mol.
Turning to CGCGGAACGTCCGCG ((((((...)))))), in series [1], the Tm stood at 60.5 °C. Besides, the folding enthalpy in series [2] was -39.5 kcal/mol.
In the same order, the values of CGCGGAAGCCTCCGCG ((((((....)))))) are 68.6 °C and -31.3 kcal/mol.
In the same order, the values of CGCGGAAGGTCCGCG ((((((...)))))) are 69.2 °C and -27.1 kcal/mol.
For CGCGGAATTCTCCGCG ((((((....)))))), the Tm in series [1] is 69.3 °C. Besides, in series [2], the folding enthalpy is -32 kcal/mol.
In the same order, the values of CGCGGACAAATCCGCG ((((((....)))))) are 60.9 °C and -40.8 kcal/mol.
On the same counts, the results for CGCGGACAGCTCCGCG ((((((....)))))) are 68.2 °C and -30.1 kcal/mol.
On the same counts, the results for CGCGGACAGTTCCGCG ((((((....)))))) are 66.6 °C and -40.7 kcal/mol.
As for CGCGGACCACTCCGCG ((((((....)))))), the Tm in series [1] stood at 64 °C. In series [2], the folding enthalpy is -32.7 kcal/mol.
On the same counts, the results for CGCGGACCATTCCGCG ((((((....)))))) are 65.3 °C and -37.3 kcal/mol.
In the same order, the values of CGCGGACCGATCCGCG ((((((....)))))) are 68.5 °C and -36.5 kcal/mol.
Regarding CGCGGACGACTCCGCG ((((((....)))))), in series [1], the Tm is 63.5 °C. The folding enthalpy in series [2] is -40.8 kcal/mol.
As for CGCGGACGCCTCCGCG ((((((....)))))), the Tm in series [1] worked out at 68.8 °C. Further, the folding enthalpy in series [2] is -32 kcal/mol.
In the same order, the values of CGCGGACTTCTCCGCG ((((((....)))))) are 65.9 °C and -35.6 kcal/mol.
On the same counts, the results for CGCGGAGCGATCCGCG ((((((....)))))) are 62.2 °C and -23.5 kcal/mol.
In the same order, the values of CGCGTGCGGAAACGCGCG (((..(((....)))))) are 66.1 °C and -12.4 kcal/mol.
Turning to CGCTACGGAAACGTGCG (((.(((....)))))), the Tm in series [1] was 53.3 °C. The folding enthalpy in series [2] is -33.2 kcal/mol.
As to CGCTACGGAAACGTGGCG (((.(((....))).))), the Tm in series [1] stood at 59.5 °C. In addition, the folding enthalpy in series [2] is -40.1 kcal/mol.
Consider CGCTACGGAAACGTTGCG (((.(((....))).))), for which the Tm in series [1] amounted to 56.3 °C. In addition, the folding enthalpy in series [2] was -38.7 kcal/mol.
In the same order, the values of CGCTAGAAATAGCG (((((....))))) are 51.8 °C and -24.9 kcal/mol.
In the same order, the values of CGCTCGGAAACGAAAGCG ((((((....)))..))) are 47.2 °C and -27.8 kcal/mol.
In the same order, the values of CGCTCGGAAACGAAGGCG ((((((....)))..))) are 44.7 °C and -29.6 kcal/mol.
Turning to CGCTCGGAAACGACCGCG ((((((....)))..))), in series [1], the Tm was found to be 38.6 °C. In addition, the folding enthalpy in series [2] is -21.6 kcal/mol.
On to CGCTCGGAAACGACGGCG ((((((....)))..))), for which the Tm in series [1] came out at 46.6 °C. Also, the folding enthalpy in series [2] was -22.7 kcal/mol.
In the same order, the values of CGCTCGGAAACGAGGGCG ((((((....)))..))) are 51.7 °C and -12.4 kcal/mol.
For the sequence CGCTCGGAAACGATCGCG ((((((....)))..))), the Tm in series [1] was 40.2 °C. Also, in series [2], the folding enthalpy was -24.2 kcal/mol.
As for CGCTCTCGGAAACGAGCG (((..(((....)))))), in series [1], the Tm is 46 °C. For the same sequence, the folding enthalpy in series [2] was -17.5 kcal/mol.
In the same order, the values of CGCTGCGGAAACGCGCG (((.(((....)))))) are 60.8 °C and -27.1 kcal/mol.
Consider CGCTGCGGAAACGCTGCG (((.(((....))).))), for which, in series [1], the Tm amounted to 69.2 °C. The folding enthalpy in series [2] is -30.7 kcal/mol.
On the same counts, the results for CGCTTGAAAAAGCG (((((....))))) are 58.2 °C and -23.3 kcal/mol.
On the same counts, the results for CGCTTGCGGAAACGCGCG (((..(((....)))))) are 51.3 °C and -10.8 kcal/mol.
On the same counts, the results for CGGAAACGGAAACGTCCG (((..(((....)))))) are 41.1 °C and -22.9 kcal/mol.
As to CGGAAGAAATTCCG (((((....))))), the Tm in series [1] was 46.4 °C. The folding enthalpy in series [2] is -25.1 kcal/mol.
For CGGACGGAAACGTCACCG ((((((....)))..))), the Tm in series [1] came to 34.4 °C. In addition, the folding enthalpy in series [2] is -11.6 kcal/mol.
Consider CGGACGGAAACGTGCCG ((((((....))).))), for which the Tm in series [1] turned out to be 48.4 °C. Besides, the folding enthalpy in series [2] is -18.7 kcal/mol.
Take CGGACGGAAACGTGGCCG ((((((....)))..))): in series [1], the Tm stood at 44.1 °C. The folding enthalpy in series [2] was -25.7 kcal/mol.
